The text below walks through data of ChEMBL document CHEMBL1926575, “Synthesis, biological evaluation and molecular modeling of 1,2,3-triazole analogs of combretastatin A-1” (Bioorg Med Chem, 2012).

Experiment [1] in a line: Cytotoxicity against human fibroblast cells by alamar blue assay. In kind it is cell-based. (The colour change of resazurin is a common sign of viable cells or microbes.)
Another experiment concerns CCRF-CEM. Kind of experiment: Cytotoxicity against human CEM cells by alamar blue assay. In kind it is functional, cell-based.
The next experiment has as its system HT-29. The experiment in a line: Cytotoxicity against human HT-29 cells by alamar blue assay. In kind it is functional, cell-based.
The next experiment relates to NCI-H460. The experiment in a line: Cytotoxicity against human NCI-H460 cells by alamar blue assay. In kind it is functional, cell-based.
Experiment [2] in a line: Inhibition of angiogenesis in endothelial cells assessed as inhibition of tube formation after 18 hrs by inverted microscopic analysis. In kind it is functional, cell-based. Conditions: Endothelial cell.
Another experiment concerns MCF7. The experiment in a line: Cytotoxicity against human MCF7 cells by alamar blue assay. In kind it is functional, cell-based.
The target in a further experiment is Tubulin (Sus scrofa, UniProt P02554+P02550). Kind of experiment: Inhibition of porcine brain tubulin polymerization after 60 mins. In outline:
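Porcine brain tubulin (50 ul of 11 mg/ml stock) in Mes buffer (0.1 M Mes, 1 mM EGTA, 0.5 mM MgCl2, pH 6.6) with GTP (20 ul of 5 mM stock), plate prechilled 4 °C, drug added in DMSO; A350 recorded at ambient temperature for 60 min against drug blanks. IC50 read graphically as percent of control assembly.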

A short description of experiment [3]: Ratio of CA-1 IC50 to compound IC50 for inhibition of angiogenesis in endothelial cells. In kind it is functional, Endothelial cell.

Molecules are shown by their SMILES.

What is called IC50 is the point on the concentration scale where inhibition reaches its midpoint. Turning to `COc1ccc(/C=C\c2cc(OC)c(OC)c(OC)c2)cc1O` [COMBRETASTATIN A4], the half-maximal inhibitory concentration (IC50) in experiment [1] was over 100 µM; in the experiment with CCRF-CEM it was over 100 µM; in the experiment with HT-29 it was 0.4 µM; with NCI-H460 it was 4.4 µM; in experiment [2] it was 0.01 µM; with MCF7 it was 48.9 µM.
In the case of `COc1cc(-n2nncc2-c2ccc3c(c2O)OC(C)(C)O3)cc(OC)c1OC`, the IC50 in experiment [1] is over 100 µM; against Tubulin, over 20 µM; in the experiment on CCRF-CEM, over 100 µM; with HT-29, over 100 µM; with NCI-H460, 16.8 µM; in experiment [2], over 10 µM. The 50% inhibitory concentration (IC50) in the experiment on MCF7 stood at 46.3 µM.
For `COc1ccc(-c2cnnn2-c2cc(OC)c(OC)c(OC)c2)c(F)c1F`, the IC50 in experiment [1] is over 100 µM; against Tubulin it was 15.6 µM; in the experiment with CCRF-CEM, over 100 µM; with HT-29, 1.9 µM; with NCI-H460 it was 4.9 µM; in experiment [2], 0.3 µM. Moreover, in the experiment on MCF7, the midpoint of inhibition, the IC50, lay at 26.7 µM. The “Ratio IC50” value in experiment [3] was found to be 10.
As to `COc1cc(-n2nncc2-c2ccc3c(c2O)OCO3)cc(OC)c1OC`, the IC50 in experiment [1] is over 100 µM; on Tubulin, 17.1 µM; in the experiment with CCRF-CEM it was over 100 µM; in the experiment on HT-29, 8.8 µM; in the experiment on NCI-H460, 7.4 µM; in experiment [2], 3.4 µM. Besides, in the experiment on MCF7, the IC50 is over 100 µM.
For `COc1ccc(-c2cnnn2-c2cc(OC)c(OC)c(OC)c2)c(N)c1N`, the IC50 in experiment [1] is over 100 µM; against Tubulin, 5.2 µM; with CCRF-CEM, over 100 µM; in the experiment with HT-29, 17.2 µM; in the experiment on NCI-H460, 17.3 µM; in experiment [2] it was 0.3 µM. Also, it took 38.8 µM to reach half-maximal inhibition in the experiment with MCF7 (IC50). Moreover, in experiment [3], the “Ratio IC50” value is recorded as 10.
For `COc1ccc(/C=C\c2cc(OC)c(OC)c(OC)c2)c(O)c1O` [COMBRETASTATIN A-1], the IC50 in experiment [1] is over 100 µM; against Tubulin, 3.5 µM; in the experiment on CCRF-CEM, over 100 µM; with HT-29, 0.9 µM; with NCI-H460, 1.8 µM; in experiment [2], 3.2 µM. The compound also displayed an IC50 in the experiment on MCF7 of 75.9 µM.
For `COc1cc(-n2cc(-c3ccc(OC)c([N+](=O)[O-])c3[N+](=O)[O-])nn2)cc(OC)c1OC`, the IC50 is over 100 µM in experiment [1]; over 100 µM with CCRF-CEM; over 100 µM with HT-29; 18.2 µM with NCI-H460; over 10 µM in experiment [2]; over 100 µM with MCF7.
In the case of `COc1ccc(-c2cn(-c3cc(OC)c(OC)c(OC)c3)nn2)c(N)c1N`, the IC50 in experiment [1] was over 100 µM; with CCRF-CEM, over 100 µM; in the experiment on HT-29 it was over 100 µM; with NCI-H460, 29.8 µM; in experiment [2], over 10 µM; in the experiment with MCF7, over 100 µM.
On Tubulin, `COc1ccc(-c2cnnn2-c2cc(OC)c(OC)c(OC)c2)c(O)c1O` registered an IC50 of 10.1 µM.
As for `COc1ccc(-n2nncc2-c2cc(OC)c(OC)c(OC)c2)c(O)c1O`, the IC50 is over 100 µM in experiment [1]; over 20 µM on Tubulin; over 100 µM in the experiment with CCRF-CEM; 64.3 µM in the experiment on HT-29; 26.6 µM with NCI-H460; over 10 µM in experiment [2]. In the experiment on MCF7, this compound registered an IC50 of over 100 µM.
In the case of `COc1cc(-n2nncc2-c2ccc(OC)c([N+](=O)[O-])c2[N+](=O)[O-])cc(OC)c1OC`, the IC50 in experiment [1] was 31.5 µM; against Tubulin, over 20 µM; in the experiment with CCRF-CEM, 26 µM; in the experiment on HT-29, 12 µM; in the experiment on NCI-H460, 0.7 µM; in experiment [2], 4.4 µM. The 50% inhibitory concentration (IC50) with MCF7 was 6.1 µM.
